From ChEMBL document CHEMBL4689842, “EUbOPEN Chemogenomics Library wave 1” (2021)

Tested on: U2OS
Experiment: Multiplex assay against U2OS
Format: toxicity, cell-based
Conditions: human
Method in brief: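 Compound was added to live cells that had been stained at seeding with Hoechst33342, BioTracker Green Microtubule Cytoskeleton Dye, MitoTracker Red and Annexin V Alexa Fluor 680, and imaging followed on a CQ1 microscope at 37°C and 5% CO2. CellPathfinder machine-learning gating divided cells into Hoechst high-intensity objects or normal cells, normal cells into healthy, pyknosed or fragmented nuclei, and pyknosed cells into mitotic or apoptotic. Tubulin, mitochondrial-mass and membrane-permeability phenotypes are per cents of healthy-nucleus cells.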

[1] = 12 h, 1 µM, compound concentration 1 uM, replicate 1
[2] = 12 h, 1 µM, compound concentration 1 uM, replicate 2
[3] = 12 h, 10 µM, compound concentration 10 uM, replicate 1
[4] = 12 h, 10 µM, compound concentration 10 uM, replicate 2
[5] = 24 h, 1 µM, compound concentration 1 uM, replicate 1
[6] = 24 h, 1 µM, compound concentration 1 uM, replicate 2
[7] = 24 h, 10 µM, compound concentration 10 uM, replicate 1
[8] = 24 h, 10 µM, compound concentration 10 uM, replicate 2

## CCN(CC)CCCCNc1ncc2cc(-c3cc(OC)cc(OC)c3)c(NC(=O)NC(C)(C)C)nc2n1 [PD-173074]
[1]
  Population Apoptotic (%): 53%
  Population Fragmented Nuclei (%): 27%
  Population Healthy Nuclei (%): 4%
  Population Hoechst High Intensity Objects (%): 56%
  Population Membrane Permeable-Phenotype (%): 66%
  Population Mitochondria Different-Phenotype (%): 16%
  Population Mitotic Cells (%): 46%
  Population Normal (%): 43%
  Population Pyknosed Nuclei (%): 67%
  Population Tubulin-Different-Phenotype (%): 33%
  Total Cell Count: 280
[2]
  Population Apoptotic (%): 54%
  Population Fragmented Nuclei (%): 31%
  Population Healthy Nuclei (%): 11%
  Population Hoechst High Intensity Objects (%): 55%
  Population Membrane Permeable-Phenotype (%): 64%
  Population Mitochondria Different-Phenotype (%): 29%
  Population Mitotic Cells (%): 45%
  Population Normal (%): 44%
  Population Pyknosed Nuclei (%): 57%
  Population Tubulin-Different-Phenotype (%): 47%
  Total Cell Count: 186
[3]
  Population Fragmented Nuclei (%): 20%
  Population Healthy Nuclei (%): 52%
  Population Hoechst High Intensity Objects (%): 19%
  Population Membrane Permeable-Phenotype (%): 39%
  Population Mitochondria Different-Phenotype (%): 27%
  Population Normal (%): 80%
  Population Pyknosed Nuclei (%): 26%
  Population Tubulin-Different-Phenotype (%): 92%
  Total Cell Count: 206
[4]
  Population Apoptotic (%): 21%
  Population Fragmented Nuclei (%): 33%
  Population Healthy Nuclei (%): 34%
  Population Hoechst High Intensity Objects (%): 30%
  Population Membrane Permeable-Phenotype (%): 37%
  Population Mitochondria Different-Phenotype (%): 51%
  Population Mitotic Cells (%): 78%
  Population Normal (%): 69%
  Population Pyknosed Nuclei (%): 31%
  Population Tubulin-Different-Phenotype (%): 73%
  Total Cell Count: 129
[5]
  Population Apoptotic (%): 70%
  Population Fragmented Nuclei (%): 17%
  Population Healthy Nuclei (%): 8%
  Population Hoechst High Intensity Objects (%): 60%
  Population Membrane Permeable-Phenotype (%): 71%
  Population Mitochondria Different-Phenotype (%): 28%
  Population Mitotic Cells (%): 29%
  Population Normal (%): 39%
  Population Pyknosed Nuclei (%): 74%
  Population Tubulin-Different-Phenotype (%): 57%
  Total Cell Count: 298
[6]
  Population Apoptotic (%): 71%
  Population Fragmented Nuclei (%): 30%
  Population Healthy Nuclei (%): 15%
  Population Hoechst High Intensity Objects (%): 63%
  Population Membrane Permeable-Phenotype (%): 84%
  Population Mitochondria Different-Phenotype (%): 38%
  Population Mitotic Cells (%): 28%
  Population Normal (%): 36%
  Population Pyknosed Nuclei (%): 53%
  Population Tubulin-Different-Phenotype (%): 69%
  Total Cell Count: 168
[7]
  Population Apoptotic (%): 35%
  Population Fragmented Nuclei (%): 16%
  Population Healthy Nuclei (%): 54%
  Population Hoechst High Intensity Objects (%): 17%
  Population Membrane Permeable-Phenotype (%): 20%
  Population Mitochondria Different-Phenotype (%): 48%
  Population Mitotic Cells (%): 64%
  Population Normal (%): 82%
  Population Pyknosed Nuclei (%): 29%
  Population Tubulin-Different-Phenotype (%): 74%
  Total Cell Count: 202
[8]
  Population Apoptotic (%): 45%
  Population Fragmented Nuclei (%): 26%
  Population Healthy Nuclei (%): 33%
  Population Hoechst High Intensity Objects (%): 21%
  Population Membrane Permeable-Phenotype (%): 18%
  Population Mitochondria Different-Phenotype (%): 52%
  Population Mitotic Cells (%): 54%
  Population Normal (%): 78%
  Population Pyknosed Nuclei (%): 40%
  Population Tubulin-Different-Phenotype (%): 59%
  Total Cell Count: 113
